SMILES strings stand for the structures. Calls of active or inactive are those of the source.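 Rule for the calls: active = inhibition of 30% or more at any tested concentration; inactive = the rest.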

Drawing on PubChem BioAssay AID602212 (Southern Research Specialized Biocontainment Screening …, 2012), this text covers outcome for 8 molecules.

For this experiment, the system named is M18 aspartyl aminopeptidase (Plasmodium falciparum 3D7). The experiment in a line: inhibition of malaria M18 aspartyl aminopeptidase – biochemical, QFRET fluorogenic substrate, set 2, counter-screen for PfM1 aminopeptidase inhibitor project, dose response (AID 602212). To be noted: recombinant PfM18AAP, H-Glu-NHMec fluorogenic cleavage; series mostly up to 100 µM. In short, it runs like this: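 Test system – recombinant Plasmodium falciparum M18 aspartyl aminopeptidase, purified enzyme · Amount – 5 µg/mL PfM18AAP · Replication – each concentration tested in triplicate · Detection – released NHMec fluorescence, excitation 370 nm, emission 460 nm · Buffer or medium – Cobalt-containing Tris buffer, pH 7.5 · Reagent – 0.1 mM H-Glu-NHMec substrate · Schedule – Enzyme–substrate reaction with compound, 90 min, room temperature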
(In general: A counterscreen serves to expose hits that act by an unwanted route or on another target.)
Turning to `O=C(NCc1ccc(Cl)cc1)C1CCN(S(=O)(=O)c2ccc(Br)s2)CC1`, the result was inactive.
Consider `O=C(NCc1ccccc1)C1CCN(S(=O)(=O)c2ccc(Br)s2)CC1`, for which the result was inactive.
For the molecule `O=C(NCc1ccc2c(c1)OCO2)C1CCN(S(=O)(=O)c2ccc(Br)s2)CC1`, the outcome was inactive.
For `CC[C@H](C)[C@H](NC(=O)c1ccc(C(C)(C)C)cc1)C(=O)NCc1ccc(Cl)cc1`, the outcome was inactive.
On to `CC[C@H](C)[C@H](NS(=O)(=O)c1ccc(Br)s1)C(=O)NCc1ccc2c(c1)OCO2`, for which the outcome was inactive.
Regarding `CC[C@H](C)[C@H](NC(=O)c1ccc(C(C)(C)C)cc1)C(=O)NCc1ccc2c(c1)OCO2`, the result was inactive.
As to `O=C(NCc1ccc(F)cc1)C1CCN(S(=O)(=O)c2ccc(Br)s2)CC1`, the result was inactive.
For `CC[C@H](C)[C@H](NS(=O)(=O)c1ccc(Br)s1)C(=O)NCc1ccc(Cl)cc1` the value was “inactive”.
